In brackets after ≈: the same amount, converted by molar mass.
Experiments:
[1] = tested on: Tobacco mosaic virus; assay: Antiviral activity against Tobacco mosaic virus (TMV) in compound treated Nicotiana tabacum L.leaves assessed as curative effect from local lesions at 500 ug/ml measured after 3 to 4 days; assay type: functional
[2] = tested on: Tobacco mosaic virus; assay: Antiviral activity against Tobacco mosaic virus (TMV) in compound treated Nicotiana tabacum L.leaves assessed as protective effect from local lesions at 500 ug/ml measured after 3 to 4 days; assay type: functional
Method in brief: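 Half-leaf test on same-age N. tabacum L. leaves: compound solution smeared on the left half, solvent on the right as control. Leaves were inoculated 12 h later by brush with TMV at 6 × 10-3 mg/mL on silicon carbide-dusted leaves, then rinsed with water. Local lesions were counted 3–4 days later, three repetitions. Inhibition % = (control lesions − treated lesions)/control lesions × 100.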

[3] = tested on: Tobacco mosaic virus; assay: Antiviral activity against Tobacco mosaic virus (TMV) in compound treated Nicotiana tabacum L.leaves assessed as curative effect; assay type: functional, organism-based
[4] = tested on: Tobacco mosaic virus; assay: Antiviral activity against Tobacco mosaic virus (TMV) in compound treated Nicotiana tabacum L.leaves assessed as curative effect at 500 ug/ml; assay type: functional
[5] = tested on: Tobacco mosaic virus; assay: Antiviral activity against Tobacco mosaic virus (TMV) in compound treated Nicotiana tabacum L.leaves assessed as curative effect at 125 ug/ml; assay type: functional
[6] = tested on: Tobacco mosaic virus; assay: Antiviral activity against Tobacco mosaic virus (TMV) in compound treated Nicotiana tabacum L.leaves assessed as curative effect at 250 ug/ml; assay type: functional

Compound | Activity [1] [%] | Activity [2] [%] | EC50 [3] [µg/mL] | Activity [4] [%] | Activity [5] [%] | Activity [6] [%]
CCCCOP(=O)(OCCCC)C(NC(=S)N[C@H](C)C1CCCCC1)c1ccccc1 (stereo not given in full) | 34.6 | 33.7 | – | – | – | –
CC(C)OP(=O)(OC(C)C)C(NC(=S)N[C@H](C)c1ccccc1)c1ccccc1 (stereo not given in full) | 34.5 | 46.3 | – | – | – | –
CCCOP(=O)(OCCC)C(NC(=S)N[C@@H](C)C1CCCCC1)c1ccccc1 (stereo not given in full) | 54.3 | 30.9 | 240 (≈ 544 µM) | 54.8 | 39.1 | 49
CCCOP(=O)(OCCC)C(NC(=S)N[C@H](C)c1ccccc1)c1ccccc1 (stereo not given in full) | 41.9 | 45.9 | – | – | – | –
CC(C)OP(=O)(OC(C)C)C(NC(=S)N[C@@H](C)C1CCCCC1)c1ccccc1 (stereo not given in full) | 50.4 | 36.3 | 413 (≈ 938 µM) | 50.4 | 29 | 36.7
CCOP(=O)(OCC)C(NC(=S)N[C@H](C)c1ccccc1)c1ccccc1 (stereo not given in full) | 45.2 | 42.6 | – | – | – | –
CCOP(=O)(OCC)C(NC(=S)N[C@@H](C)c1ccccc1)c1ccccc1 (stereo not given in full) | 41.8 | 37.6 | – | – | – | –
CCCOP(=O)(OCCC)C(NC(=S)N[C@@H](C)c1ccccc1)c1ccccc1 (stereo not given in full) | 50.5 | 42.7 | 400 (≈ 920 µM) | 50.5 | 30.9 | 37.7
CNCC(=O)N[C@@H](CO)C(=O)N[C@H]1[C@H](O)[C@@H](O)[C@H](n2ccc(N)nc2=O)O[C@@H]1C(N)=O [NINGNANMYCIN] | 56.2 | 60.6 | 227 (≈ 512 µM) | 56.2 | 41.9 | 50.7
CCOP(=O)(OCC)C(NC(=S)N[C@@H](C)C1CCCCC1)c1ccccc1 (stereo not given in full) | 36.3 | 36.4 | – | – | – | –
CC(C)OP(=O)(OC(C)C)C(NC(=S)N[C@@H](C)c1ccccc1)c1ccccc1 (stereo not given in full) | 36.8 | 36.9 | – | – | – | –
CCCOP(=O)(OCCC)C(NC(=S)N[C@H](C)C1CCCCC1)c1ccccc1 (stereo not given in full) | 40.7 | 37.9 | – | – | – | –
CCOP(=O)(OCC)C(NC(=S)N[C@H](C)C1CCCCC1)c1ccccc1 (stereo not given in full) | 40.1 | 33.1 | – | – | – | –
CC(C)OP(=O)(OC(C)C)C(NC(=S)N[C@H](C)C1CCCCC1)c1ccccc1 (stereo not given in full) | 34.6 | 33.7 | – | – | – | –
CCCCOP(=O)(OCCCC)C(NC(=S)N[C@@H](C)C1CCCCC1)c1ccccc1 (stereo not given in full) | 50.4 | 36.3 | 379 (≈ 809 µM) | 50.4 | 32.9 | 37.2

— ChEMBL document CHEMBL3045158, “Synthesis and antiviral activities of chiral thiourea derivatives containing an alpha-aminophosphonate moiety” (J Agric Food Chem, 2009)
